Test results taken from ChEMBL document CHEMBL1138683 (J Med Chem, 2004).

How the values were obtained:
Mus musculus [1] = assay: Anti convulsant activity administered intra peritoneally to mouse for subcutaneous metrazol test at 4 hr after the drug administered with dose of 100 mg/kg; 0/1= No of animals protected /No of animals tested; format: functional
[2] = Anti convulsant activity administered intra peritoneally to mouse for toxicity at 4 hr with dose of 30 mg/kg; 0/2= No of animals exhibiting toxicity /No of animals tested; format: organism-based; parameters: dose 30 mg/kg; details: in vivo, ip
Mus musculus [3] = assay: Anti convulsant activity administered intra peritoneally to mouse at maximal electroshock test at 4 hr after the drug administered with dose of 300 mg/kg; 0/1= No of animals protected /No of animals tested; format: functional
Mus musculus [4] = assay: Anti convulsant activity administered intra peritoneally to mouse at maximal electroshock test at 4 hr after the drug administered with dose of 30 mg/kg; 0/1= No of animals protected /No of animals tested; format: functional
Mus musculus [5] = assay: Anti convulsant activity administered intra peritoneally to mouse for subcutaneous metrazol test at 4 hr with dose of 300 mg/kg; 0/1= No of animals protected /No of animals tested; format: functional
Rattus norvegicus [6] = assay: Anticonvulsant activity after oral administration of 30 mg/kg dose after 1 hr in rats; + means 25% of the animals protected; format: functional, organism-based; parameters: dose 30 mg/kg
How it was run: (§1)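 Oral dosing of rats at a single dose, compound dissolved or suspended in 0.5% methylcellulose. Protection in the MES or scMet test checked 15 min, 30 min, 1 h, 2 h and 4 h after dosing. Scored as 25/50/75/100% of animals protected (+ to ++++), – for none.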

Mus musculus [7] = assay: Anti convulsant activity administered intra peritoneally to mouse at maximal electroshock test at 0.5 hr after the drug administered with dose of 300 mg/kg; 1/1= No of animals protected /No of animals tested; format: functional
Mus musculus [8] = assay: Anti convulsant activity administered intra peritoneally to mouse at maximal electroshock test at 0.5 hr after the drug administered with dose of 100 mg/kg; 0/3= No of animals protected /No of animals tested; format: functional
Rattus norvegicus [9] = assay: Anticonvulsant activity after oral administration of 30 mg/kg dose after 15 min in rats; +means 25% of the animals protected; format: functional, organism-based; parameters: dose 30 mg/kg; how it was run: as §1
[10] = Anti convulsant activity administered intra peritoneally to mouse for toxicity at 4 hr with dose of 100 mg/kg; 0/4= No of animals exhibiting toxicity /No of animals tested; format: organism-based; parameters: dose 100 mg/kg; details: in vivo, ip
[11] = Anti convulsant activity administered intra peritoneally to mouse for toxicity at 0.5 hr with dose of 30 mg/kg; 0/4= No of animals exhibiting toxicity /No of animals tested; format: organism-based; parameters: dose 30 mg/kg; details: in vivo, ip
Mus musculus [12] = assay: Anti convulsant activity administered intra peritoneally to mouse at maximal electroshock test at 4 hr after the drug administered with dose of 100 mg/kg; 0/3= No of animals protected /No of animals tested; format: functional
Mus musculus [13] = assay: Anti convulsant activity administered intra peritoneally to mouse at maximal electroshock test at 0.5 h after the drug administered with dose of 30 mg/kg; 0/1= No of animals protected /No of animals tested; format: functional
Mus musculus [14] = assay: Anti convulsant activity administered intra peritoneally to mouse for subcutaneous metrazol test at 4 hr after the drug administered with dose of 30 mg/kg; 0/1= No of animals protected /No of animals tested; format: functional; details: route intraperitoneal
[15] = Anti convulsant activity administered intra peritoneally to mouse for toxicity at 0.5 hr with dose of 100 mg/kg; 0/8= No of animals exhibiting toxicity /No of animals tested; format: organism-based; parameters: dose 100 mg/kg; details: in vivo, ip
Mus musculus [16] = assay: Anti convulsant activity administered intra peritoneally to mouse for subcutaneous metrazol test at 0.5 h with dose of 300 mg/kg; 0/1= No of animals protected /No of animals tested; format: functional
[17] = Anti convulsant activity administered intra peritoneally to mouse for toxicity at 0.5 hr with dose of 300 mg/kg; 3/4= No of animals exhibiting toxicity /No of animals tested; format: organism-based; parameters: dose 300 mg/kg; details: in vivo, ip
[18] = Anti convulsant activity administered intra peritoneally to mouse for toxicity at 4 hr with dose of 300 mg/kg; 0/2= No of animals exhibiting toxicity /No of animals tested; format: organism-based; parameters: dose 300 mg/kg; details: in vivo, ip
Mus musculus [19] = assay: Anti convulsant activity administered intra peritoneally to mouse for subcutaneous metrazol test at 0.5 hr with dose of 30 mg/kg; 0/1= No of animals protected /No of animals tested; format: functional
Mus musculus [20] = assay: Anti convulsant activity administered intra peritoneally to mouse at maximal electroshock test at 0.5 h after the drug administered with dose of 300 mg/kg; 0/1= No of animals protected /No of animals tested; format: functional
[21] = Anti convulsant activity administered intra peritoneally to mouse for toxicity at 0.5 hr with dose of 300 mg/kg; 1/4= No of animals exhibiting toxicity /No of animals tested; format: organism-based; parameters: dose 300 mg/kg; details: in vivo, ip
Rattus norvegicus [22] = assay: Quantitative Anticonvulsant activity administered orally to rat at maximal electro shock test; the interval in parenthesis stands for 95% confidence interval; format: functional; details: po
How it was run: (§2)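 Oral dosing in rats with compound dissolved or suspended in 0.5% methylcellulose (0.04 mL per 10 g body weight). […] Protective index taken as TD50/ED50 for each test.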

Rattus norvegicus [23] = assay: Quantitative Anticonvulsant activity administered orally to rat for toxicity; format: functional; details: po; how it was run: as §2
[24] = Anti convulsant activity administered intra peritoneally to mouse for toxicity at 4 hr with dose of 300 mg/kg; 1/2= No of animals exhibiting toxicity /No of animals tested; format: organism-based; parameters: dose 300 mg/kg; details: in vivo, ip
Rattus norvegicus [25] = assay: Quantitative Anticonvulsant activity administered orally to rat for protective index in subcutaneous metrazol test; format: functional; how it was run: as §2
Mus musculus [26] = assay: Anti convulsant activity administered intra peritoneally to mouse for subcutaneous metrazol test at 4 hr with dose of 300 mg/kg; 1/1= No of animals protected /No of animals tested; format: functional
Rattus norvegicus [27] = assay: Anticonvulsant activity after oral administration of 50 mg/kg dose after 30 min in rats; +++ means 75% of the animals protected; format: functional, organism-based; parameters: dose 50 mg/kg
How it was run: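 Rats dosed orally with compound dissolved or suspended in 0.5% methylcellulose (0.04 mL per 10 g body weight). Anticonvulsant protection (MES or scMet) and toxicity scored at 15 min, 30 min, 1 h, 2 h and 4 h after dosing. Graded in steps of 25% of animals protected or showing toxicity.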

Rattus norvegicus [28] = assay: Anticonvulsant activity after oral administration of 100 mg/kg dose after 1 hr in rats; + means 25% of the animals protected; format: functional, organism-based; parameters: dose 100 mg/kg; how it was run: as §1
[29] = Anti convulsant activity administered intra peritoneally to mouse for toxicity at 0.5 hr with dose of 300 mg/kg; 4/4= No of animals exhibiting toxicity /No of animals tested; format: organism-based; parameters: dose 300 mg/kg; details: in vivo, ip
Mus musculus [30] = assay: Quantitative Anticonvulsant activity administered intraperitoneally to mouse for protective index in maximal electro shock test;TD50/ED50; format: functional
How it was run: (§3)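 Mice dosed intraperitoneally with compound dissolved or suspended in 0.5% methylcellulose (0.01 mL per gram body weight). […] Protective index calculated as TD50/ED50 for each seizure test.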

Mus musculus [31] = assay: Quantitative Anticonvulsant activity administered intraperitoneally to mouse for subcutaneous metrazol test; format: functional; how it was run: as §3
Mus musculus [32] = assay: Anti convulsant activity administered intra peritoneally to mouse for toxicity at 4 hr with dose of 30 mg/kg; 2/3= No of animals exhibiting toxicity /No of animals tested; format: functional
Rattus norvegicus [33] = assay: Quantitative Anticonvulsant activity administered orally to rat for protective index in maximal electro shock test;TD50/ED50; format: functional; how it was run: as §2
[34] = Quantitative Anticonvulsant activity administered intraperitoneally to mouse for toxicity; details: in vivo, ip; how it was run: as §3
Mus musculus [35] = assay: Anti convulsant activity administered intra peritoneally to mouse for subcutaneous metrazol test at 0.5 hr with dose of 300 mg/kg; 1/1= No of animals protected /No of animals tested; format: functional
Rattus norvegicus [36] = assay: Quantitative Anticonvulsant activity administered orally to rat for subcutaneous metrazol test; format: functional; how it was run: as §2
Rattus norvegicus [37] = assay: Anticonvulsant activity after oral administration of 30 mg/kg dose after 30 min in rats; ++ means 50% animals protected; format: functional, organism-based; parameters: dose 30 mg/kg; how it was run: as §1
Rattus norvegicus [38] = assay: Anticonvulsant activity after oral administration of 30 mg/kg dose after 1 hr in rats; ++means 50% animals protected; format: functional, organism-based; parameters: dose 30 mg/kg; how it was run: as §1
Mus musculus [39] = assay: Quantitative Anticonvulsant activity administered intraperitoneally to mouse for protective index in subcutaneous metrazol test; format: functional; how it was run: as §3
Rattus norvegicus [40] = assay: Anticonvulsant activity after oral administration of 50 mg/kg dose after 15 min in rats; ++++means 100% of the animals protected; format: functional, organism-based; parameters: dose 50 mg/kg; how it was run: as §1

| Structure (SMILES) | Activity (Mus musculus [1]) | Toxicity [2] | Activity (Mus musculus [3]) | Activity (Mus musculus [4]) | Activity (Mus musculus [5]) | Activity (Mus musculus [7]) | Activity (Mus musculus [8]) | Toxicity [10] | Toxicity [11] | Activity (Mus musculus [12]) | Activity (Mus musculus [13]) | Activity (Mus musculus [14]) | Toxicity [15] | Activity (Mus musculus [16]) | Toxicity [18] | Activity (Mus musculus [19]) | also measured |
| --- | --- | --- | --- | --- | --- | --- | --- | --- | --- | --- | --- | --- | --- | --- | --- | --- | --- |
| CC(O)CNC(=O)C1C(C)(C)C1(C)C (configuration not stated) | 0 | 0 | 0 | 0 | 0 | 1 | 0 | 0 | 0 | 0 | 0 | 0 | 0 | 0 | 0 | 0 | Activity (Rattus norvegicus [6]): 25% of the animals protected; Activity (Rattus norvegicus [9]): 25% of the animals protected; Toxicity [17]: 3 |
| CC1(C)C(C(=O)NO)C1(C)C | 0 | 0 | 0 | 0 | 0 | – | 0 | 0 | 0 | 0 | 0 | 0 | 0 | 0 | 0 | 0 | Activity (Mus musculus [20]): 0; Toxicity [21]: 1 |
| CONC(=O)C1C(C)(C)C1(C)C | 0 | 0 | 0 | 0 | – | 1 | – | 0 | 0 | 0 | 0 | 0 | 0 | – | – | 0 | ED50 (Rattus norvegicus [22]): 108 mg/kg; ED50 (Rattus norvegicus [23]): 333 mg/kg; Toxicity [24]: 1; Activity (Rattus norvegicus [25]): 9.5; Activity (Mus musculus [26]): 1; Activity (Rattus norvegicus [27]): 25% of the animals protected; Activity (Rattus norvegicus [28]): 25% of the animals protected; Toxicity [29]: 4; Ratio (Mus musculus [30]): 1.4 mg/kg; ED50 (Mus musculus [31]): 74 mg/kg; Activity (Mus musculus [32]): 2; Ratio (Rattus norvegicus [33]): 3.1; TD50 [34]: 116 mg/kg; Activity (Mus musculus [35]): 1; ED50 (Rattus norvegicus [36]): 35 mg/kg; Activity (Rattus norvegicus [37]): 25% of the animals protected; Activity (Rattus norvegicus [38]): 25% of the animals protected; Anticonvulsant (Mus musculus [39]): 2.2; Anticonvulsant Activity (Rattus norvegicus [40]): 100% of the animals protected |
